Test results published in ChEMBL document CHEMBL4007432, “Discovery and characterization of novel CYP1B1 inhibitors based on heterocyclic chalcones: Overcoming cisplatin resistance in CYP1B1-overexpressing lines” (Eur J Med Chem, 2017).
Converted amounts (≈) assume the structure as drawn.

Legend:
Cytochrome P450 1A1 = molecular target: T1, Cytochrome P450 1A1 (Homo sapiens, UniProt P04798); experiment: Inhibition of human liver CYP1A1 expressed in Saccharomyces cerevisiae YY7 microsomal membranes using 7-ethoxyresorufin as substrate after 10 mins by fluorescence assay; type: ADME, Microsomal Membrane
T1 sequence (P04798 whole entry): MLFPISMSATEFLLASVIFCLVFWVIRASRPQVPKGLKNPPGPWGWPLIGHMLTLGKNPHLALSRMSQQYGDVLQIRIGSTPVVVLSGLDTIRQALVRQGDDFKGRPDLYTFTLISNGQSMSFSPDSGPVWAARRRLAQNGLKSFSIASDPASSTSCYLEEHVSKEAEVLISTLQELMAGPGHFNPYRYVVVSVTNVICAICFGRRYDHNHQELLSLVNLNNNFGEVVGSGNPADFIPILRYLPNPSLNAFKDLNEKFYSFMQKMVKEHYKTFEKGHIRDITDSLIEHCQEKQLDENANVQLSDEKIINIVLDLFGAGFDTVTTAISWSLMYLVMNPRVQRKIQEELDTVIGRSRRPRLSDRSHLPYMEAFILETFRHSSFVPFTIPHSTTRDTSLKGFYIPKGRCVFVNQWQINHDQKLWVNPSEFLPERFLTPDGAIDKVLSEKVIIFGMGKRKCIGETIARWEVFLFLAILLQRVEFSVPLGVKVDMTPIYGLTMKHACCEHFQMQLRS
Procedure, shortened: (§1)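 Yeast microsomes (YY7 strain carrying human reductase) held 0.5 pmol CYP with an NADP+/glucose-6-phosphate/G6PDH regenerating system in KPi. Fluorogenic substrate per isoform: 7-ER, CEC, EOMCC or DBF. Six serial 1:20 dilutions were tested, DMSO ≤0.5%. Reactions ran 10 min at 37 °C and were stopped with Tris-acetonitrile. Endpoint fluorescence (530/590 nm for resorufin) was fitted by 4-parameter sigmoid. Triplicate, ≥3 experiments.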

[1] = Solubility of the compound in pH 6.8 simulated intestinal fluid; type: physicochemical
Cytochrome P450 1B1 [2] = molecular target: T2, Cytochrome P450 1B1 (Homo sapiens, UniProt Q16678); experiment: Inhibition of human liver CYP1B1 expressed in Saccharomyces cerevisiae YY7 microsomal membranes at 5 to 10 uM using 7-ethoxyresorufin as substrate after 10 mins by fluorescence assay
T2 sequence (Q16678 whole entry): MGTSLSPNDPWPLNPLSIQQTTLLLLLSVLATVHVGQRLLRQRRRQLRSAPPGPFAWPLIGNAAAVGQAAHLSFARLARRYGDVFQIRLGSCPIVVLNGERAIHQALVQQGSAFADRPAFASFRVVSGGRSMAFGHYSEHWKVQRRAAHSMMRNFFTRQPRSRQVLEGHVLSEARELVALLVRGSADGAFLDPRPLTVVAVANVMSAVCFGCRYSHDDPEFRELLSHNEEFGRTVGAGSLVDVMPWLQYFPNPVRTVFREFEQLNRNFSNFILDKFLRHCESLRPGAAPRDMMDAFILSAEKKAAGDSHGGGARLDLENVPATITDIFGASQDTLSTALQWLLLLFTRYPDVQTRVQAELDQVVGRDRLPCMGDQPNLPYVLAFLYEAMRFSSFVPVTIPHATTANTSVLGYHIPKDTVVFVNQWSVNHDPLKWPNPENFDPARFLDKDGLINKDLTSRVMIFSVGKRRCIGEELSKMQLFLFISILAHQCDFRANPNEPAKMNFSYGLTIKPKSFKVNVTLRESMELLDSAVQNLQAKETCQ
Procedure, shortened: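 Single-concentration screen on CYP1B1 yeast microsomes at 5 µM (10 µM per methods), with 7-ER under the regenerating-system endpoint format: 10 min at 37 °C. Percentage inhibition versus a DMSO control; each compound tested twice.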

Cytochrome P450 2D6 = Cytochrome P450 2D6 (Homo sapiens, UniProt P10635); experiment: Inhibition of human liver CYP2D6 expressed in Saccharomyces cerevisiae YY7 microsomal membranes using EOMCC as substrate after 10 mins by fluorescence assay; type: ADME, Microsomal Membrane; procedure, shortened: as §1
Cytochrome P450 2D6, sequence (P10635 whole entry): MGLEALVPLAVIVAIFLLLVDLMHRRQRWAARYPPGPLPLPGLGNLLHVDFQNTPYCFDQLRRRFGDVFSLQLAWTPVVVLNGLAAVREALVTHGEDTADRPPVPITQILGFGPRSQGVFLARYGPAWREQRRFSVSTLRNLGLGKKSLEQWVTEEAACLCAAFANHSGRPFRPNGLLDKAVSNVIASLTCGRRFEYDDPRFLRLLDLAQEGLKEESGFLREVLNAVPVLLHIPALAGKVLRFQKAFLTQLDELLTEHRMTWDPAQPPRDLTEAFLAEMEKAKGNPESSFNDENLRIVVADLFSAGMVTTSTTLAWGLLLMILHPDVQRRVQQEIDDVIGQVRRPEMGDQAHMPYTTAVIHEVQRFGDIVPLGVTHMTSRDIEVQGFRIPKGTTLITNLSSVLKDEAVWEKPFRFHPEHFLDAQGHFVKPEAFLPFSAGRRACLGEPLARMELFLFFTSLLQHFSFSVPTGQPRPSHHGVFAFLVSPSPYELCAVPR

Cytochrome P450 1B1 [3] = molecular target: T2, Cytochrome P450 1B1; experiment: Inhibition of human liver CYP1B1 expressed in HEK293 cells using 7-ethoxyresorufin as substrate preincubated for 30 mins followed by substrate addition measured after 60 mins by fluorescence assay; type: cell-based
Procedure, shortened: (§2)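 HEK293 cells adapted to suspension were lipid-transfected with pCDM/hCYP1B1, used 24–48 h later and resuspended at 4×10^6/mL. Wells of 100–200×10^3 cells, in triplicate, were preincubated with compound (1 nM–30 µM) for 30 min at 37 °C, 8% CO2. Substrate followed: 7-ER at 5 µM or CEC. Fluorescence was read over 60 min and IC50 obtained by sigmoidal fit.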

Cytochrome P450 1B1 [4] = molecular target: T2, Cytochrome P450 1B1; experiment: Inhibition of CYP1B1 in human A2780cis cells assessed as potentiation of cisplatin-induced cytotoxicity at 2 times CYP1B1 inhibitory IC50 by MTT assay; type: cell-based
Cytochrome P450 2C9 = Cytochrome P450 2C9 (Homo sapiens, UniProt P11712); experiment: Inhibition of human liver CYP2C9 expressed in Saccharomyces cerevisiae YY7 microsomal membranes using DBF as substrate after 10 mins by fluorescence assay; type: ADME, Microsomal Membrane
Cytochrome P450 2C9, sequence (P11712 whole entry): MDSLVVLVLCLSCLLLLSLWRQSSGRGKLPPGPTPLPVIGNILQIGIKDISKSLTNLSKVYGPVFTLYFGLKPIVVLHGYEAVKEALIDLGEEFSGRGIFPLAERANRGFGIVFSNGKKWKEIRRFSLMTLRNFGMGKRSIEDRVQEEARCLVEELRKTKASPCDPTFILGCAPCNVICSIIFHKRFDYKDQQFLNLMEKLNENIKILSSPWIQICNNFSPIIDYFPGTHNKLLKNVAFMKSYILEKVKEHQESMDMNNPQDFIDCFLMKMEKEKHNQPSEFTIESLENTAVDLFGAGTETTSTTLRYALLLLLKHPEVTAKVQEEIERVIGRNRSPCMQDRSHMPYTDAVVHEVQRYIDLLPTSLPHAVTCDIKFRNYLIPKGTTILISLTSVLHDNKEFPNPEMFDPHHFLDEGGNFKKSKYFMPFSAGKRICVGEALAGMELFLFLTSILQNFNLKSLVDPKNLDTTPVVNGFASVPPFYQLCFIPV

Cytochrome P450 3A4 = Cytochrome P450 3A4 (Homo sapiens, UniProt P08684); experiment: Inhibition of human liver CYP3A4 expressed in Saccharomyces cerevisiae YY7 microsomal membranes using DBF as substrate after 10 mins by fluorescence assay; type: ADME, Microsomal Membrane
Cytochrome P450 3A4, sequence (P08684 whole entry): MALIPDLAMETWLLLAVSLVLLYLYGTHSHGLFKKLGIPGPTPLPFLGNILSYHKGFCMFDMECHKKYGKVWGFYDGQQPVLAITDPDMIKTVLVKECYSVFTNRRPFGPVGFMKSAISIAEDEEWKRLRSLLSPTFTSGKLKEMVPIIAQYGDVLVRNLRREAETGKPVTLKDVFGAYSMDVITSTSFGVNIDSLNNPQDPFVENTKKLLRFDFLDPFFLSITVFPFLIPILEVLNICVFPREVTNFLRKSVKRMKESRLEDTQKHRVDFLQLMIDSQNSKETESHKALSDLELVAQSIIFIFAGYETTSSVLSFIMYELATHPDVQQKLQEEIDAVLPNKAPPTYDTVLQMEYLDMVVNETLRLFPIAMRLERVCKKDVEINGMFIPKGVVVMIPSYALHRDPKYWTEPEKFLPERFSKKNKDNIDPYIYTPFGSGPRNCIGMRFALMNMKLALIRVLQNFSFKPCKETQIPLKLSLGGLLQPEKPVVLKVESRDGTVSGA

Cytochrome P450 1B1 [5] = molecular target: T2, Cytochrome P450 1B1; experiment: Inhibition of human liver CYP1B1 expressed in Saccharomyces cerevisiae YY7 microsomal membranes using 7-ethoxyresorufin as substrate after 10 mins by fluorescence assay; procedure, shortened: as §1
Cytochrome P450 1B1 [6] = molecular target: T2, Cytochrome P450 1B1; experiment: Inhibition of human liver CYP1B1 expressed in HEK293 cells using CEC as substrate preincubated for 30 mins followed by substrate addition measured after 60 mins by fluorescence assay; type: cell-based; procedure, shortened: as §2
[7] = Solubility of the compound in pH 1.2 simulated gastric fluid; type: physicochemical
Cytochrome P450 1A2 = molecular target: T3, Cytochrome P450 1A2 (Homo sapiens, UniProt P05177); experiment: Inhibition of human liver CYP1A2 expressed in Saccharomyces cerevisiae YY7 microsomal membranes using CEC as substrate after 10 mins by fluorescence assay; type: ADME, Microsomal Membrane; procedure, shortened: as §1
T3 sequence (P05177 whole entry): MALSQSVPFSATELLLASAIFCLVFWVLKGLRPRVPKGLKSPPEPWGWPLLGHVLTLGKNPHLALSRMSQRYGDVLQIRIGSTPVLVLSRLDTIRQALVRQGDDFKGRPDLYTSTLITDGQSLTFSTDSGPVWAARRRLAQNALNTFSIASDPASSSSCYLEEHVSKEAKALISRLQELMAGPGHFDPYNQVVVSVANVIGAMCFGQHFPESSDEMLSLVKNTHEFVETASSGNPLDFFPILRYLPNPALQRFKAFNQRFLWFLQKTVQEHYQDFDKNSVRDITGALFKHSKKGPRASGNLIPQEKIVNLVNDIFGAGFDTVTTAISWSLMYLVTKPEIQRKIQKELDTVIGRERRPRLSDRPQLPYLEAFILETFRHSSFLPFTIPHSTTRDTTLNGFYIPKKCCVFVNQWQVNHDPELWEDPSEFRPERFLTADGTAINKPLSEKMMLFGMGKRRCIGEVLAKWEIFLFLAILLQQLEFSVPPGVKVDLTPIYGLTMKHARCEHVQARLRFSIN

Cytochrome P450 1B1 [8] = molecular target: T2, Cytochrome P450 1B1; experiment: Inhibition of human liver CYP1B1 expressed in Saccharomyces cerevisiae YY7 cells using 7-ethoxyresorufin as substrate after 10 mins by fluorescence assay; type: cell-based
Procedure, shortened: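 Live S. cerevisiae YY7 carrying human CYP1B1 was grown in YP-galactose. Cells were harvested 16–20 h after induction, washed in TE (pH 7.4) and diluted 1:10.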

[9] = Solubility of the compound in pH 7.4 PBS buffer; type: physicochemical
Cytochrome P450 2C19 = Cytochrome P450 2C19 (Homo sapiens, UniProt P33261); experiment: Inhibition of human liver CYP2C19 expressed in Saccharomyces cerevisiae YY7 microsomal membranes using DBF as substrate after 10 mins by fluorescence assay; type: ADME, Microsomal Membrane
Cytochrome P450 2C19, sequence (P33261 whole entry): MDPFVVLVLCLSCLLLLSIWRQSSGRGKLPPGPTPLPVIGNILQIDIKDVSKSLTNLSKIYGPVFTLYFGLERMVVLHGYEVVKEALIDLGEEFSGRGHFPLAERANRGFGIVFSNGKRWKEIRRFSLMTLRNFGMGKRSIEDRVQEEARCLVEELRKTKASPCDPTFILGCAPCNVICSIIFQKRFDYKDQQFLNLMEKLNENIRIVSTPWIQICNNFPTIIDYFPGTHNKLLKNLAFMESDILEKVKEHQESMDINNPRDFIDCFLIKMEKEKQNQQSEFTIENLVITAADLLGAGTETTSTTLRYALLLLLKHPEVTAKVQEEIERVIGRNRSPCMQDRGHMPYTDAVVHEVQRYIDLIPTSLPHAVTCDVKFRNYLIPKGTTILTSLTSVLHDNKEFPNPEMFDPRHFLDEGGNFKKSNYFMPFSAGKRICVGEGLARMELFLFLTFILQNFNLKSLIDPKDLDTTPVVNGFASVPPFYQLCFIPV

CYP1B1 = molecular target: T4, CYP1B1 (Homo sapiens, UniProt Q16678); experiment: Inhibition of human liver CYP1B1 expressed in Saccharomyces cerevisiae YY7 microsomal membranes at 1 uM using 7-ethoxyresorufin as substrate after 10 mins by fluorescence assay relative to control; conditions: probe 7-ethoxyresorufin
T4 sequence (Q16678 whole entry): T2 sequence (Q16678 whole entry)

IC50 (Cytochrome P450 1A1)	solubility [1]	inhibition (INH) (Cytochrome P450 1B1 [2])	IC50 (Cytochrome P450 2D6)	IC50 (Cytochrome P450 1B1 [3])	IC50 (Cytochrome P450 2C9)	IC50 (Cytochrome P450 3A4)	IC50 (Cytochrome P450 1B1 [5])	IC50 (Cytochrome P450 1B1 [6])	solubility [7]	IC50 (Cytochrome P450 1A2)	IC50 (Cytochrome P450 1B1 [8])	solubility [9]	IC50 (Cytochrome P450 2C19)	inhibition at 10 min, 1 µM (CYP1B1)	Structure (SMILES)	inhibition (INH) (Cytochrome P450 1B1 [4])
742 nM	0.45 µg/mL (≈ 1.74 µM)	Active	10 µM	53 nM	> 20 µM	18 µM	10 nM	4 nM	68.6 µg/mL (≈ 264 µM)	1200 nM	64 nM	14.5 µg/mL (≈ 56 µM)	> 20 µM	–	O=C(/C=C/c1ccc2ccccc2c1)c1cccnc1	Not Active
795 nM	0.27 µg/mL (≈ 0.933 µM)	Active	5 µM	8 nM	> 20 µM	–	9 nM	4 nM	538 µg/mL (≈ 1860 µM)	1200 nM	65 nM	20.1 µg/mL (≈ 69.4 µM)	> 20 µM	–	COc1ccc2cc(C(=O)/C=C/c3cccnc3)ccc2c1	Not Active
–	0.58 µg/mL (≈ 2.13 µM)	Active	–	–	–	–	–	–	6.45 µg/mL (≈ 23.7 µM)	–	–	6.85 µg/mL (≈ 25.2 µM)	–	> 80%	O=c1cc(-c2ccccc2)oc2c1ccc1ccccc12 [ALPHA-NAPHTHOFLAVONE]	–
